# Data published in ChEMBL document CHEMBL1136623, “Cytotoxic activity of 6-alkynyl- and 6-alkenylpurines” (Bioorg Med Chem Lett, 2003).
# How the values were obtained:
# K562 [1] = experiment: Percent inhibition of [3H]-thymidine incorporation was determined in human chronic myelogenous leukemic K-562 cell line at 10 ug/mL after 48 hr; type: functional
# Procedure, shortened: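 Single-concentration screen. K-562 cells in log growth seeded at 2×10^4 cells/mL in supplemented RPMI 1640 and exposed 48 h to purine at 10 µg/mL, final DMSO 0.05%. Followed by a 2 h [3H]-thymidine pulse (1 µCi/well), harvest onto fiberglass filters, and scintillation count. Reported as percent inhibition of incorporation.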
# K562 [2] = experiment: Inhibitory concentration required against human chronic myelogenous leukemic K-562 cell line after 5h, using [3H]thymidine incorporation assay; type: functional, cell-based
# Procedure, shortened: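 K-562 cells in log-phase growth seeded at 4×10^4 cells/mL in supplemented RPMI 1640. Purines at 10 to 0.078 µg/mL for 5 h, final DMSO 0.05% (vol/vol). Then a 2 h pulse of 1 µCi/well [3H]-thymidine, filter harvest, and counting of cell-bound radioactivity. IC50 is the concentration giving 50% inhibition of incorporation.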
# K562 [3] = experiment: Inhibitory concentration required against human chronic myelogenous leukemic K-562 cell line after 48h, using [3H]thymidine incorporation assay; type: functional, cell-based
# Procedure, shortened: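 Logarithmically growing K-562 cells seeded at 2×10^4 cells/mL in RPMI 1640 with supplements. Exposed 48 h to purines at 10 to 0.078 µg/mL, final DMSO 0.05% (vol/vol). Pulsed 2 h with 1 µCi/well [3H]-thymidine, harvested onto fiberglass filters, and cell-associated radioactivity counted. IC50 taken as the concentration inhibiting incorporation by 50%.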
SMILES,inhibition at 10 µg/mL (K562 [1]) [%],IC50 (K562 [2]) [µg/mL],IC50 (K562 [3]) [µg/mL]
C/C(=C\C=C\c1[nH]cnc2ncnc1-2)CO,6,,
Nc1nc(/C=C/c2ccccc2)c2[nH]cnc2n1,2,,
C(=C\c1ncnc2c1ncn2C1CCOCC1)/c1ccccc1,66,,
CC(C)=CC#Cc1[nH]cnc2ncnc1-2,30,,
C=Cc1ncnc2ncn(Cc3ccccc3)c12,100,1.4,0.5
C(=C\c1ncnc2c1ncn2C1CCOCC1)/c1cccs1,65,,
C(=C\c1[nH]cnc2ncnc1-2)/c1ccsc1,32,,
COC(=O)/C(C)=C/C=C/c1[nH]cnc2ncnc1-2,20,,
C(=C\c1ncnc2c1ncn2C1CCOCC1)/c1ccsc1,58,,
C(=C\c1ncnc2c1ncn2C1CCOCC1)/c1ccco1,35,,
COc1ccc(/C=C/c2[nH]cnc3ncnc2-3)cc1,54,,
Clc1nc2c(C#Cc3ccccc3)ncnc2n1C1CCOCC1,85,7,6.1
C(=C\c1[nH]cnc2ncnc1-2)/c1ccccc1,28,,
C/C(=C\C=C\c1ncnc2c1ncn2C1CCOCC1)CO,27,,
C(=C\c1[nH]cnc2ncnc1-2)/c1ccco1,24,,
COc1ccc(/C=C/c2ncnc3c2ncn3C2CCOCC2)cc1,58,,
Clc1nc(C#Cc2ccccc2)c2ncn(Cc3ccccc3)c2n1,100,0.8,0.12

SMILES,inhibition at 10 µg/mL (K562 [1]) [%],IC50 (K562 [2]) [µg/mL],IC50 (K562 [3]) [µg/mL]
Clc1nc(/C=C/c2ccccc2)c2ncn(Cc3ccccc3)c2n1,99,6,2
C(=C\c1ncnc2c1ncn2Cc1ccccc1)/c1ccccc1,93,,
Nc1nc(/C=C/c2ccccc2)c2ncn(Cc3ccccc3)c2n1,91,2,1.2
C(#Cc1nc(-c2ccccc2)nc2c1ncn2Cc1ccccc1)c1ccccc1,100,2.4,1.4
C(=C\c1nc(-c2ccccc2)nc2c1ncn2Cc1ccccc1)/c1ccccc1,34,,
C=Cc1ncnc2c1ncn2Cc1ccccc1,100,2.2,1.1
C(#Cc1ncnc2c1ncn2Cc1ccccc1)c1ccccc1,98,6,1.3
COC(=O)/C(C)=C/C#Cc1[nH]cnc2ncnc1-2,100,3.2,1.6
C(=C\c1[nH]cnc2ncnc1-2)/c1cccs1,50,,
C(#Cc1[nH]cnc2ncnc1-2)c1ccccc1,100,5.9,0.7
C/C(=C\C#Cc1[nH]cnc2ncnc1-2)CO,17,,
C(#Cc1ncnc2c1ncn2C1CCOCC1)c1ccccc1,100,3.2,0.5
OC[C@H]1OC(n2cnc3c(C#Cc4ccccc4)ncnc32)[C@H](O)[C@@H]1O (stereo partly drawn),100,0.2,0.1
OC[C@H]1OC(n2cnc3c(/C=C/c4ccccc4)ncnc32)[C@H](O)[C@@H]1O (stereo partly drawn),79,10,2
Nc1nc(F)nc2c1ncn2[C@@H]1O[C@H](CO)[C@@H](O)[C@@H]1O [FLUDARABINE],98,0.6,0.6
Sc1ncnc2nc[nH]c12 [MERCAPTOPURINE ANHYDROUS],80,> 10,0.6
